Results taken from publication PMC3064798 (Nucleic Acids Research, 2011).
“Also recorded” adds a separate entry of the source.

Experiments:
Bst polymerase = biological target: T1, Bst polymerase (Geobacillus stearothermophilus, UniProt P52026); assay: PEP; type: biochemical
T1 sequence (P52026 1-876): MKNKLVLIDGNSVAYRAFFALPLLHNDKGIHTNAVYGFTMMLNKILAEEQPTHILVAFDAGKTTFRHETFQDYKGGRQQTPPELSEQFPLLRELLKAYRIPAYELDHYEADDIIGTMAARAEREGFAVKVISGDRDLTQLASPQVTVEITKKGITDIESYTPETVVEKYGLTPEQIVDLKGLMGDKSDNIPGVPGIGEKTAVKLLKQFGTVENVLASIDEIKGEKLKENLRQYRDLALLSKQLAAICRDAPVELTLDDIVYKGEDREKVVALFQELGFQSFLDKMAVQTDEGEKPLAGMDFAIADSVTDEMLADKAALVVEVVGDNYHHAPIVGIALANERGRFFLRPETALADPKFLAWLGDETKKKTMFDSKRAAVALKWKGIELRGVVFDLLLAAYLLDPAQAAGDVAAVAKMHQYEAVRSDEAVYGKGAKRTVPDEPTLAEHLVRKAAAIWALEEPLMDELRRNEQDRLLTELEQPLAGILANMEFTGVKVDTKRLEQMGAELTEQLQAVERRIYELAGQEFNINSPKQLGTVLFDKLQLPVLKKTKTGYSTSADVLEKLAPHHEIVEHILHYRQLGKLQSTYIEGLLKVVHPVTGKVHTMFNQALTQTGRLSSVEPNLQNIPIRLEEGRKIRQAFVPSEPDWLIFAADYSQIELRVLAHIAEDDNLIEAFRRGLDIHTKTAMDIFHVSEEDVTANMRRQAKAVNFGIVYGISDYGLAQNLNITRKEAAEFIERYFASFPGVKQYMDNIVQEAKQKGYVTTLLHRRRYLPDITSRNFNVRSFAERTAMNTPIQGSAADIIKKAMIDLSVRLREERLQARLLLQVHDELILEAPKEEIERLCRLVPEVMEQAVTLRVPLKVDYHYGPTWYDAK
In short: (§1)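 Polymerase end-point assay for single-base incorporation. 5 nM BODIPY-FL-labelled primer-1 was hybridised to 40 nM oligoTemplate-4, with the interrogation base complementary to dU. Absence of a +1 band on the 377 gel image at 100 μM counts as not active. IC50 was averaged from triplicates ± 1 SD. Incorporation bias is the analog IC50 divided by the natural-nucleotide (HOMedUTP) IC50.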

Klenow(exo^−) polymerase = Klenow(exo^−) polymerase (Escherichia coli, UniProt P00582, D355A/E357A); assay: PEP; type: biochemical
In short: as §1

Taq polymerase = Taq polymerase (Thermus aquaticus, UniProt P19821); assay: PEP; type: biochemical; settings: for IC50 values (activity in words): Taq, Not Active = no visible +1 band in 377 gel image at 100 μM
In short: as §1

[1] = biological target: T2, DeepVent(exo^−) polymerase (Pyrococcus sp., UniProt Q51334, D141A/DEL493-1029/E143A); assay: PEP; type: biochemical; settings: for Incorporation bias (analog IC50/HOMedUTP IC50): DeepVent(exo^−)
T2 sequence (Q51334 with tags, fused parts or gaps D141A/E143A/DEL493-1029): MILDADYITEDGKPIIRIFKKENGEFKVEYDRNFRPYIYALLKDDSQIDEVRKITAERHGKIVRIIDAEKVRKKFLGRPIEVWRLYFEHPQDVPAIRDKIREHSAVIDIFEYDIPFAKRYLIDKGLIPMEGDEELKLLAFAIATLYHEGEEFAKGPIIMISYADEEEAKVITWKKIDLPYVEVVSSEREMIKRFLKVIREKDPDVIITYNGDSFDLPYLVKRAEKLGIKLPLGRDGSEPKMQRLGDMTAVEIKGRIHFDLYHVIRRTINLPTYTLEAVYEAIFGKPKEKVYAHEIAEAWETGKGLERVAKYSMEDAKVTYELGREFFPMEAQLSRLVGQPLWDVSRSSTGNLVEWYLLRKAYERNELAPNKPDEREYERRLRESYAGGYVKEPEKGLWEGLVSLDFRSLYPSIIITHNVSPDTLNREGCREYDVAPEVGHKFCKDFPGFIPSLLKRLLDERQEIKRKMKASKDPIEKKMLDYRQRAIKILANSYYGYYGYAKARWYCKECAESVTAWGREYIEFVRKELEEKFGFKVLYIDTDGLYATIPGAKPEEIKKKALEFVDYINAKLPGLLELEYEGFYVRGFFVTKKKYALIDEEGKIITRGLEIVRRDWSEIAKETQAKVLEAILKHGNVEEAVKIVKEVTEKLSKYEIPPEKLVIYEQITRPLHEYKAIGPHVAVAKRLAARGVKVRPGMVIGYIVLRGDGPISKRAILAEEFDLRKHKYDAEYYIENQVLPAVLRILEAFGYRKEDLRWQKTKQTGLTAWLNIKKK
In short: as §1

[2] = Photochemical cleavage studies; type: physicochemical; settings: for DT50 values (time at which 50% of 2-nitrobenzyl groups were photochemically cleaved): 365 nm UV, incorporated in primer-1/oligoTemplate-4; for DT50 in sodium azide compared with the FBD solution: 50 mM sodium azide vs FBD; for DT50 faster than the parent dU.I analog: azide solution
In short: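 Analogs (100 nM final) were incorporated as in PEP on BODIPY-FL primer-1/oligoTemplate-4 (10 nM/80 nM). Reactions were quenched in FBD solution (20% formamide, 10 mM Na2EDTA pH 8.0, Blue Dextran) or 50 mM sodium azide. Samples were irradiated at 365 nm for various times, then iced, mixed with formamide stop solution and run on an AB 377 sequencer. DT50 is the time for 50% cleavage, from triplicates ± 1 SD.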

Sequence of Taq polymerase (P19821 whole entry): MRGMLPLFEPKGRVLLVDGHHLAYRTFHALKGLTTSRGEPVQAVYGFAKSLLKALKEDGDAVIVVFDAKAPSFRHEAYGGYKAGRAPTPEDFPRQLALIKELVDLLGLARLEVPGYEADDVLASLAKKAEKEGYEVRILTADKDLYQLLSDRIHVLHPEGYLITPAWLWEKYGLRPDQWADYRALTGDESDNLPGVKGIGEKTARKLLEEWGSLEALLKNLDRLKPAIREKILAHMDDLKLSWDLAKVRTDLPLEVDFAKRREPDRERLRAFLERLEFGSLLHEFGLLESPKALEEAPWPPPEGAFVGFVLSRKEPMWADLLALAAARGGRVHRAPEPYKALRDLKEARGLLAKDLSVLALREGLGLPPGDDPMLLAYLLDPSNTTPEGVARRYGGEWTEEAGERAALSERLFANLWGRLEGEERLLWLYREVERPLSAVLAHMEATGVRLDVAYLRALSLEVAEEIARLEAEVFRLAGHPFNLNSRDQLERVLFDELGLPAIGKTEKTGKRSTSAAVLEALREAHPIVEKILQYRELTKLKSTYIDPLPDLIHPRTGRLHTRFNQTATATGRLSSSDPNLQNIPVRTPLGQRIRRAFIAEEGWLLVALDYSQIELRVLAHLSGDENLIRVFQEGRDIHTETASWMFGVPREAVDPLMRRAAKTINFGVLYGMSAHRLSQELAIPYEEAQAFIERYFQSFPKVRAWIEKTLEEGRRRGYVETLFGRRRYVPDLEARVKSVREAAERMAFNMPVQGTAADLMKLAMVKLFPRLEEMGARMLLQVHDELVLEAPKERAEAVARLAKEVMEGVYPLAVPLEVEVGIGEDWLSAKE

Row | SMILES | IC50 (Bst polymerase) [nM] | Incorporation bias (analog IC50/HOMedUTP IC50) (Bst polymerase; Bst) | IC50 (Klenow(exo^−) polymerase) [nM] | Incorporation bias (analog IC50/HOMedUTP IC50) (Klenow(exo^−) polymerase; Klenow(exo^−)) | IC50 values (activity in words) (Taq polymerase) | IC50 [1] [nM] | Incorporation bias (analog IC50/HOMedUTP IC50) [1] | DT50 values (time at which 50% of 2-nitrobenzyl groups were photochemically cleaved) ([2]; 50 mM NaN3) [s] | DT50 in sodium azide compared with the FBD solution [2] | DT50 values (time at which 50% of 2-nitrobenzyl groups were photochemically cleaved) ([2]; FBD solution) [s] | DT50 faster than the parent dU.I analog [2] | IC50 values (activity in words) (Bst polymerase; Bst, Not Active = no visible +1 band in 377 gel image at 100 μM) | IC50 values (activity in words) (Klenow(exo^−) polymerase; Klenow(exo^−), Not Active = no visible +1 band in 377 gel image at 100 μM) | IC50 (Taq polymerase) [nM]
1 | CC(OCc1cn([C@H]2C[C@H](O)[C@@H](COP(=O)(O)OP(=O)(O)OP(=O)(O)O)O2)c(=O)[nH]c1=O)c1ccccc1[N+](=O)[O-] (mixture of isomers) [dU.II, 5-[1-(2-Nitrophenyl)ethyloxy]methyl-2'-deoxyuridine-5’-triphosphate] | 3500 ± 200 | 1600 | 2400 ± 100 | 1500 | no activity at all; also recorded: Not Active^a | 17 ± 1 | 6.3 | 2.0 ± 0.1 | approximately three-fold lower | 7.4 ± 1.2 | 33-60% | – | – | –
2 | CC(C)C(OCc1cn([C@H]2C[C@H](O)[C@@H](COP(=O)(O)OP(=O)(O)OP(=O)(O)O)O2)c(=O)[nH]c1=O)c1ccccc1[N+](=O)[O-] (mixture of isomers) [dU.III, 5-[1-(2-Nitrophenyl)-2-methyl-propyloxy]methyl-2'-deoxyuridine-5’-triphosphate] | – | – | – | – | none of the Family A polymerases showed any activity; also recorded: Not Active^a | 220 ± 20 | 80 | 2.4 ± 0.2 | approximately three-fold lower | 8.8 ± 0.8 | 33-60% | none of the Family A polymerases showed any activity; also recorded: Not Active^a | Not Active^a | –
3 | O=c1[nH]c(=O)n([C@H]2C[C@H](O)[C@@H](COP(=O)(O)OP(=O)(O)OP(=O)(O)O)O2)cc1COCc1ccccc1[N+](=O)[O-] [dU.I, 5-(2-Nitrobenzyloxy)methyl-2'-deoxyuridine-5’-triphosphate] | 98 ± 13 | 45 | 48 ± 4 | 30 | – | 4.9 ± 1 | 1.8 | 3.2 ± 0.1 | approximately three-fold lower | 8.7 ± 0.9 | – | – | – | 50000
